Experimental findings from ChEMBL document CHEMBL1129426, “5-Lipoxygenase inhibitors: synthesis and structure-activity relationships of a series of 1-aryl-2H,4H-tetrahydro-1,2,4-triazin-3-ones” (J Med Chem, 1996) are described below.

Where only a bound is given, the exact number is not on record here.

The target of one data set is T1, Polyunsaturated fatty acid 5-lipoxygenase (Homo sapiens, UniProt P09917).
T1 sequence (P09917 whole entry): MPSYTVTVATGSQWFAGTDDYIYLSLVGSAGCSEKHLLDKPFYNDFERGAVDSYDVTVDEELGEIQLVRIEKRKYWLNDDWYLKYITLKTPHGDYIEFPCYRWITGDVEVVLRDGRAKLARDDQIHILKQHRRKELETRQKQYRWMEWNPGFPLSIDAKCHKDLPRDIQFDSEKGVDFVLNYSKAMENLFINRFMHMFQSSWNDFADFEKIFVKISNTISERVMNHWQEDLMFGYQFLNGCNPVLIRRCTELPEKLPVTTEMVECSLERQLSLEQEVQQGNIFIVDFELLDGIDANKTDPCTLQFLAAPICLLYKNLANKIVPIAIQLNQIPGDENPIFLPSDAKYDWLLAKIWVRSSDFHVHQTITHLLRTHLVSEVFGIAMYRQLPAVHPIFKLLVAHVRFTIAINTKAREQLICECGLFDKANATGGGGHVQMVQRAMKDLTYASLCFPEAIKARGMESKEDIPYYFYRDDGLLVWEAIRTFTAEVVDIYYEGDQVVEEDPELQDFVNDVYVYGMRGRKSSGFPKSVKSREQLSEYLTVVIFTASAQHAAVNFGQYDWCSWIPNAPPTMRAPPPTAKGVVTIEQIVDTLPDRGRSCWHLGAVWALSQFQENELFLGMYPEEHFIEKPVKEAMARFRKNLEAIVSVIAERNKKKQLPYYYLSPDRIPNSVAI
Description: In vitro 5-lipoxygenase inhibitory activity against calcium ionophore (A23187) induced LTB4 formation in human whole blood.
Consider `O=C1NCCN(c2cccc(Cl)n2)N1`, for which the IC50 is 4.8 µM.
On the same count and under the same terms, with `COc1cccc(N2CCNC(=O)N2)n1` the figure was 3.5 µM; with `O=C1NCCN(c2cccc(F)n2)N1`, 3 µM.
Same read-out and setting: under `CC1CN(c2cccc(-c3cccs3)c2)NC(=O)N1` (stereo not drawn) stands 5.5 µM; under `COc1cccc(N2CC(C)NC(=O)N2)n1` (stereo not drawn), 7.1 µM.
Consider `CC1CN(c2cccc(Cl)c2)NC(=O)N1` (stereo not drawn), for which the 50% inhibitory concentration (IC50) is 2.7 µM.
Still for that read-out and setting: under `CC1CN(c2cccc(F)c2)NC(=O)N1` (stereo not drawn) stands 1.8 µM; under `CC1CN(c2cccc(Cl)c2)NC(=O)N1O` (stereo not drawn), 3.6 µM; under `O=C1NCCN(c2cccc(-c3ccsc3)c2)N1`, 5.3 µM.
On the same count and under the same terms, with `CC1CN(c2cccc(Br)c2)NC(=O)N1` (stereo not drawn) the figure was 5.2 µM; with `CSc1cccc(N2CCNC(=O)N2)c1`, 2.2 µM.
Same read-out and setting: with `O=C1NCCN(c2cccc(OCc3ccccc3)c2)N1` the figure was 0.2 µM.
For the compound `O=C1NCCN(c2ccccn2)N1`, the IC50 turned out to be 8.6 µM.
Still for that read-out and setting: under `O=C1NCCN(c2cccc(-c3cccs3)c2)N1` stands 8.8 µM.
On to `COCCOCC1CN(c2ccccc2)NC(=O)N1` (stereo not drawn), for which the IC50 was found to be 24 µM.
On the same count and under the same terms, with `Cc1cccc(N2CC(C)N(O)C(=O)N2)c1` (stereo not drawn) the figure was 4.8 µM.
With `O=C1NCCN(c2cc(F)cc(F)c2)N1`, the half-inhibitory concentration (IC50) came out at 4.6 µM.
Still for that read-out and setting: under `O=C1NCCN(c2cccc(-c3ccccn3)n2)N1` stands over 50 µM; under `CCC1CN(c2ccccc2)NC(=O)N1` (stereo not drawn), 3.8 µM; under `Cc1cccc(N2CCNC(=O)N2)c1`, 2 µM.
Same read-out and setting: with `CC1CN(c2cccc(F)n2)NC(=O)N1` (stereo not drawn) the figure was 6 µM; with `Cc1cccc(N2CC(C)NC(=O)N2)n1` (stereo not drawn), 1.7 µM; with `CC1CN(c2cccc(Br)n2)NC(=O)N1` (stereo not drawn), 3.1 µM.
On the same count and under the same terms, under `O=C1NCCN(c2cccc(-c3cccs3)n2)N1` stands 37 µM.

System in another data set: not listed separately
Description: Plasma Cmax in rat (PO dose). It counts as ADME, organism-based. More on the design: route oral. The procedure, abridged:
(§1)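 Rats dosed by oral gavage at 200 µmol/kg. Tail-vein blood drawn at about 1 h intervals; plasma analysed by HPLC. Mean of data from two animals.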
Turning to `O=C1NCCN(c2cccc(Cl)n2)N1`, the peak concentration (Cmax) stood at 122 µM.
Same read-out and setting: with `COc1cccc(N2CCNC(=O)N2)n1` the figure was 101 µM.
Regarding `CC1CN(c2cccc(-c3cccs3)c2)NC(=O)N1` (stereo not drawn), the highest concentration (Cmax) was 1 µM.
The compound `COc1cccc(N2CC(C)NC(=O)N2)n1` (stereo not drawn) registered a Cmax of 85 µM.
The compound `CC1CN(c2cccc(Cl)c2)NC(=O)N1` (stereo not drawn) displayed a Cmax of 31 µM.
For `CC1CN(c2cccc(F)c2)NC(=O)N1` (stereo not drawn), the Cmax stood at 70.2 µM.
Compound `O=C1NCCN(c2cccc(-c3ccsc3)c2)N1` showed a Cmax of 2 µM.
On the same count and under the same terms, under `CC1CN(c2cccc(Br)c2)NC(=O)N1` (stereo not drawn) stands 26 µM.
Still for that read-out and setting: under `CSc1cccc(N2CCNC(=O)N2)c1` stands 26 µM; under `O=C1NCCN(c2cccc(OCc3ccccc3)c2)N1`, 2.5 µM.
Same read-out and setting: under `O=C1NCCN(c2ccccn2)N1` stands 184 µM; under `O=C1NCCN(c2cccc(-c3cccs3)c2)N1`, 3 µM.
`O=C1NCCN(c2cc(F)cc(F)c2)N1`: the Cmax was 64 µM.
On the same count and under the same terms, with `CCC1CN(c2ccccc2)NC(=O)N1` (stereo not drawn) the figure was 59 µM.
On the same count and under the same terms, under `Cc1cccc(N2CCNC(=O)N2)c1` stands 98 µM.
Same read-out and setting: with `Cc1cccc(N2CC(C)NC(=O)N2)n1` (stereo not drawn) the figure was 125 µM.
As to `CC1CN(c2cccc(Br)n2)NC(=O)N1` (stereo not drawn), the concentration peaked (Cmax) at 21 µM.

System in a further data set: not listed separately
Description: Plasma Tmax in rat (PO dose). Format: ADME, organism-based. The method in brief: as §1
Take `O=C1NCCN(c2cccc(Cl)n2)N1`: the time to peak (Tmax) was determined as 2 h.
The same measure, in the same setting: under `COc1cccc(N2CCNC(=O)N2)n1` stands 1 h; under `CC1CN(c2cccc(-c3cccs3)c2)NC(=O)N1` (stereo not drawn), 4 h; under `COc1cccc(N2CC(C)NC(=O)N2)n1` (stereo not drawn), 1 h.
Same read-out and setting: under `CC1CN(c2cccc(Cl)c2)NC(=O)N1` (stereo not drawn) stands 4 h; under `CC1CN(c2cccc(F)c2)NC(=O)N1` (stereo not drawn), 7.2 h; under `O=C1NCCN(c2cccc(-c3ccsc3)c2)N1`, 1 h.
On the same count and under the same terms, with `CC1CN(c2cccc(Br)c2)NC(=O)N1` (stereo not drawn) the figure was 7.2 h; with `CSc1cccc(N2CCNC(=O)N2)c1`, 1 h; with `O=C1NCCN(c2cccc(OCc3ccccc3)c2)N1`, 1 h.
For the compound `O=C1NCCN(c2ccccn2)N1`, the Tmax is 1 h.
Still for that read-out and setting: with `O=C1NCCN(c2cccc(-c3cccs3)c2)N1` the figure was 1 h; with `O=C1NCCN(c2cc(F)cc(F)c2)N1`, 2 h.
The same measure, in the same setting: under `CCC1CN(c2ccccc2)NC(=O)N1` (stereo not drawn) stands 1.2 h.
Still for that read-out and setting: under `Cc1cccc(N2CCNC(=O)N2)c1` stands 1.1 h.
With `Cc1cccc(N2CC(C)NC(=O)N2)n1` (stereo not drawn), the time of peak concentration (Tmax) was 1 h.
The same measure, in the same setting: under `CC1CN(c2cccc(Br)n2)NC(=O)N1` (stereo not drawn) stands 2 h.

A further data set relates to Rattus norvegicus. Description: In vivo inhibition of rat anaphylaxis leukotriene formation from peritoneal fluids, 1 hr after an oral dose of 200 uM/Kg. It counts as functional. The procedure, abridged: (§2)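 Rats given 200 µmol/kg orally 1 h before antibody-antigen challenge inducing peritoneal leukotriene biosynthesis; LTE4 in peritoneal fluid measured. Mean of eight rats; percent inhibition versus control group mean; significance by one-way ANOVA with Tukey's multiple comparison.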
With `O=C1NCCN(c2cccc(Cl)n2)N1`, the 50% effect level (ED50) was put at a dose of 16 mg/kg.
`O=C1NCCN(c2ccccn2)N1` gave an ED50 of 8 mg/kg.
The compound `CCC1CN(c2ccccc2)NC(=O)N1` (stereo not drawn) registered a 50% effective dose (ED50) of 24 mg/kg.
On the same count and under the same terms, under `Cc1cccc(N2CCNC(=O)N2)c1` stands 18 mg/kg.

The next data set has as its target T2, Polyunsaturated fatty acid 5-lipoxygenase (Rattus norvegicus, UniProt P12527).
T2 sequence (P12527 whole entry): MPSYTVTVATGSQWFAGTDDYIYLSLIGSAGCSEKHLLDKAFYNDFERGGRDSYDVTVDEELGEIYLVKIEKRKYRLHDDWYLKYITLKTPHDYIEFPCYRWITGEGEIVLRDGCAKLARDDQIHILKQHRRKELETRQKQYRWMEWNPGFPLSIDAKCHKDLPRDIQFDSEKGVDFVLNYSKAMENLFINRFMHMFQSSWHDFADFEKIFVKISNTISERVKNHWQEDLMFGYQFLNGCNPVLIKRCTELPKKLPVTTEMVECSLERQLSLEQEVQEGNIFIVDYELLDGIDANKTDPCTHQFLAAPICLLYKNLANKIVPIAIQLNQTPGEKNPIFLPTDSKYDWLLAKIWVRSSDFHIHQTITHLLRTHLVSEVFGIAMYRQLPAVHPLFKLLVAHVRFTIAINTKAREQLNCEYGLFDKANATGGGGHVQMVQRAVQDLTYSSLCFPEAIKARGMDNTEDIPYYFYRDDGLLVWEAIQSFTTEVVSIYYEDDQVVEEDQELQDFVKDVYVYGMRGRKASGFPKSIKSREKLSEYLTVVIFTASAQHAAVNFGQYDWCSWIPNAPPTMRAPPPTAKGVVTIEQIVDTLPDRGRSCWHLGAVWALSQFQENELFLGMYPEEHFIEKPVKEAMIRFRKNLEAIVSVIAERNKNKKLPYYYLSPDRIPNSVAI
Nature of the data set: Inhibition of 5-lipoxygenase catalysis in rat basophilic leukemia (RBL) cells by measuring 5-HETE product formation. Format: cell-based, RBL-1. The procedure, abridged:
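Crude 20000g supernatant from sonicated rat basophilic leukemia cells used as 5-LO source; 5-HETE product formation measured.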
With `O=C1NCCN(c2cccc(Cl)n2)N1`, the midpoint of inhibition, the IC50, lay at 5.6 µM.
On the same count and under the same terms, under `COc1cccc(N2CCNC(=O)N2)n1` stands 9.5 µM.
Still for that read-out and setting: under `O=C1NCCN(c2cccc(F)n2)N1` stands 9.1 µM; under `CC1CN(c2cccc(-c3cccs3)c2)NC(=O)N1` (stereo not drawn), 2.8 µM; under `COc1cccc(N2CC(C)NC(=O)N2)n1` (stereo not drawn), 5.5 µM.
On to `CC1CN(c2cccc(Cl)c2)NC(=O)N1` (stereo not drawn), for which 2.7 µM corresponded to half-maximal inhibition (IC50).
Same read-out and setting: under `CC1CN(c2cccc(F)c2)NC(=O)N1` (stereo not drawn) stands 6.3 µM; under `O=C1NCCN(c2cccc(-c3ccsc3)c2)N1`, 4.9 µM; under `CC1CN(c2cccc(Br)c2)NC(=O)N1` (stereo not drawn), 2.6 µM.
Still for that read-out and setting: under `O=C1NCCN(c2cccc(OCc3ccccc3)c2)N1` stands 1.1 µM; under `O=C1NCCN(c2cccc(-c3cccs3)c2)N1`, 2.1 µM; under `COCCOCC1CN(c2ccccc2)NC(=O)N1` (stereo not drawn), 14 µM.
On the same count and under the same terms, under `Cc1cccc(N2CC(C)N(O)C(=O)N2)c1` (stereo not drawn) stands 8.4 µM.
As to `O=C1NCCN(c2cc(F)cc(F)c2)N1`, half-maximal inhibition (IC50) was put at 8.9 µM.
The same measure, in the same setting: under `O=C1NCCN(c2cccc(-c3ccccn3)n2)N1` stands 6 µM; under `CC1CN(c2cccc(F)n2)NC(=O)N1` (stereo not drawn), 6.6 µM.
On the same count and under the same terms, under `Cc1cccc(N2CC(C)NC(=O)N2)n1` (stereo not drawn) stands 3.8 µM.
Same read-out and setting: with `O=C1NCCN(c2cccc(-c3cccs3)n2)N1` the figure was 8.2 µM.

Another data set has as its system Rattus norvegicus. Nature of the data set: In vivo inhibition of rat anaphylaxis LTE4 leukotriene formation from peritoneal fluids, 1 hr after an oral dose of 200 uM/kg. Format: functional. The procedure, abridged: as §2
`COc1cccc(N2CCNC(=O)N2)n1` returned an Inhibition of 26%.
The same measure, in the same setting: with `CC1CN(c2cccc(Cl)c2)NC(=O)N1` (stereo not drawn) the figure was 40%.
The same measure, in the same setting: under `CC1CN(c2cccc(F)c2)NC(=O)N1` (stereo not drawn) stands 60%; under `CC1CN(c2cccc(Br)c2)NC(=O)N1` (stereo not drawn), 54%.
On the same count and under the same terms, with `CSc1cccc(N2CCNC(=O)N2)c1` the figure was 73%; with `O=C1NCCN(c2cccc(OCc3ccccc3)c2)N1`, 14%.
`O=C1NCCN(c2cc(F)cc(F)c2)N1`: the Inhibition was found to be 59%.
The same measure, in the same setting: under `CC1CN(c2cccc(Br)n2)NC(=O)N1` (stereo not drawn) stands 57%.

A word on the IC50: it is the concentration that gives 50% inhibition. A word on the Cmax: it is the peak of the concentration-time curve. Broadly, the Tmax is the time from dosing to the highest level. Broadly, the ED50 is the dose at which the effect has come halfway, by size or by number of responders. Low readings indicate an effect at a small dose, high ones a need for a large dose. The Inhibition is how much of the control response was suppressed. A high value points to strong suppression.
